Where two headings read alike, the source gives them in different places. One block for each compound: values may come before it.
Columns and labels:
[1] = Pharmacokinetics, HPLC analysis of plasma; assay type: in vivo, Fisher 344 rats
PGE2 = PGE2 in culture media of LPS-stimulated macrophages by ELISA; assay type: cell-based, mouse; details: RAW 264.7 macrophages, 130 μM for 12 h, then LPS 100 ng/ml overnight
Outline: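 RAW 264.7 mouse macrophages grown in DMEM. 1.5×10⁶ cells pre-incubated 12 h with test compound at 130 μM, then stimulated with LPS 100 ng/ml overnight. PGE2 in culture media measured by ELISA. Mean ± SEM, ANOVA.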

NF-κB subunit p65 [2] = assay: Western blot of p65 in nuclear extracts of HCT116 cells; assay type: cell-based, human
Outline: (§1)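 HCT116 cells grown in RPMI-1640. Cytoplasmic and nuclear fractions prepared by lysis, with NP-40 added at a later step; supernatant taken as cytoplasm. Nuclei washed, then resuspended in extraction buffer and pelleted. Standard western blot. Probes: rabbit anti-phospho-p65 (Ser276) for p65; mouse anti-β-catenin for β-catenin.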

β-catenin [3] = assay: Western blot of β-catenin in nuclear extracts of HCT116 cells; assay type: cell-based, human
Outline: as §1

[4] = assay type: in vivo, Fisher 344 rats; details: 7 days
Outline: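 Male Fisher 344 rats, 8–9 weeks old, 7 per group. […] Killed by CO2 1 h after the last dose. Stomach, small intestine and colon inspected for ulcers under magnification, then formalin-fixed for histology. Heart, liver, lung and kidney collected for toxicity analysis.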

NF-κB subunit p65 [5] = assay: Immunofluorescent staining of phospho-p65 in colon sections of AOM rats; assay type: in vivo, rat; details: AOM study, 40 weeks
Outline: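 Colons from rats killed at week 40 were formalin-fixed and paraffin-embedded; 4 μm sections cut. Antigen retrieval by microwaving 15 min in 0.01 mol/l citrate, pH 6.0. Blocked with 5% donkey serum 30 min. Rabbit anti-phospho-p65 (Ser276) with mouse anti-β-catenin, or control IgG, applied overnight at 4°C. Fluorescent donkey secondaries 1 h at room temperature. Viewed by fluorescence microscopy.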

[6] = system: AOM-induced colonic ACF and tumors; assay type: in vivo, Fisher 344 rats; details: for Weight: average ± SE
Outline: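 Male Fisher 344 rats, 3–4 weeks old, about 90 g, acclimated 1 week. AOM 15 mg/kg or saline given s.c. once weekly for 2 weeks. […] Rats weighed weekly. Week-20 colons formalin-fixed 24 h, stained with 0.2% methylene blue 3–5 min; ACF counted microscopically. Week-40 tumors counted; long and short diameters measured. Mean ± SEM, ANOVA.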

β-catenin [7] = assay: Immunofluorescent staining of β-catenin in colon sections of AOM rats; assay type: in vivo, rat; details: AOM study, 40 weeks
[8] = cited from earlier work
[9] = 20 weeks, saline, diet IBU 500 ppm or p-IBU 900 ppm
[10] = 40 weeks, saline, diet IBU 500 ppm or p-IBU 900 ppm

SMILES: CC(C)Cc1ccc(C(C)C(=O)O)cc1 (stereo not drawn) [ibuprofen, Ibuprofen]
suppression of PGE2 production compared to LPS-treated control (PGE2): 84.1%
nuclear translocation of the NF-κB subunit p65 (NF-κB activation) (NF-κB subunit p65 [2]): inhibitory effect was not observed
β-catenin levels in nuclear extracts compared to vehicle-treated control (β-catenin [3]): markedly decreased
rats with stomach ulceration ([4]; ibuprofen 670 mg/kg by gavage, 7 rats): 85.7%
ulceration in stomach or intestine ([4]; low dose by gavage): did not lead to ulceration
effect on phosphorylation of p65 (NF-κB activation) (NF-κB subunit p65 [5]): not ibuprofen inhibited
Weight ([6]; 20 weeks, AOM, diet IBU 500 ppm or p-IBU 900 ppm): 406±118.91
ACFs (ACF multiplicity) [6, 9]: 0
Tumors [6, 9]: 0
Weight [6, 9]: 416±6.11
Weight ([6]; 40 weeks, AOM, diet IBU 500 ppm or p-IBU 900 ppm): 432±8.84
ACFs [6, 10]: 0
Tumors (tumor multiplicity) [6, 10]: 0
Weight [6, 10]: 431±15.43
reduction of the multiplicity of ACF compared with vehicle ([6]; week 20, AOM rats, diet ibuprofen 500 ppm or p-ibuprofen 900 ppm): 37.9%
reduction of the multiplicity of colon tumors compared with vehicle ([6]; week 40, AOM rats, diet ibuprofen 500 ppm or p-ibuprofen 900 ppm): 56.6%
effect on AOM-induced β-catenin cytoplasmic accumulation and nuclear translocation (β-catenin [7]): reduced

SMILES: CC(C)Cc1ccc(C(C)C(=O)NCC(=O)O)cc1 (stereo not drawn) [ibuprofen-NHCH2COOH]
GI toxic side effects compared to the parent molecule [8]: decreased

SMILES: CC(C)Cc1ccc(C(C)C(=O)OCCN(C)C)cc1.Cl (stereo not drawn) [ibuprofen-O(CH2)2N(CH3)2HCl]
GI toxic side effects compared to the parent molecule [8]: decreased

Other lines, results leading:

plasma level of metabolite ([1]; 20 weeks (first value)): 4000 nM
plasma level of metabolite ([1]; 40 weeks): undetectable
SMILES: CC(C(=O)O)c1ccc(C(O)C(C)C)cc1 (stereo not drawn) [1-OH-ibuprofen]

plasma level of metabolite ([1]; group fed a diet of ibuprofen): 99000 nM
plasma level of metabolite ([1]; group fed a diet of p-ibuprofen): 102000 nM
SMILES: CC(C(=O)O)c1ccc(CC(C)(C)O)cc1 (stereo not drawn) [2-OH-ibuprofen]

plasma level of metabolite ([1]; 20 weeks (first value)): 3000 nM
plasma level of metabolite ([1]; 40 weeks): 3000 nM
SMILES: CC(Cc1ccc(C(C)C(=O)O)cc1)C(=O)O (stereo not drawn) [carboxy-ibuprofen]

plasma level of metabolite ([1]; 20 weeks (first value)): 1000 nM
plasma level of metabolite ([1]; 40 weeks): 1000 nM
SMILES: CC(C)Cc1ccc(C(C)C(=O)O[C@@H]2O[C@H](C(=O)O)[C@@H](O)[C@H](O)[C@H]2O)cc1 (stereo partly drawn) [ibuprofen-glucuronide]
